Calls of active or inactive are those of the source. No cut-off for these calls is given here.

Data set [1] concerns the target T1, Protein lin-28 homolog A (Homo sapiens) (UniProt Q9H9Z2).
T1 sequence (whole entry): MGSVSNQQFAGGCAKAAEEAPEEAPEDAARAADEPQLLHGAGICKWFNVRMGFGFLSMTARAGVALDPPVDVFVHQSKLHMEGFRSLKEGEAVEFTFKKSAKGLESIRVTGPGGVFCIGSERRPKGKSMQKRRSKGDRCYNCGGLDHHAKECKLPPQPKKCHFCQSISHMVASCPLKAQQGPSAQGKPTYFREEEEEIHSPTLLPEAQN
In words: Binding affinity to recombinant human N-terminal His6-tagged Lin28a zinc knuckle domain expressed in Escherichia coli Rosetta2 (DE3) pLysS at 0.625 to 10 uM by surface plasmon resonance analysis.

In data set [2] the target is T1, Protein lin-28 homolog A (Homo sapiens). In words: Inhibition of Lin28a in human PA1 cells assessed as increase in mature let-7g level at 10 uM after 20 hrs by TRIzol dye based qRT-PCR analysis. The data set is classed as cell-based. The procedure, abridged: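 PA-1 ovarian teratocarcinoma cells (express Lin28a) treated for 20 h; let-7 quantified relative to U6 snRNA; 4 biological replicates, standard deviation, paired two-tailed t test.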

The target of data set [3] is T2, Protein lin-28 homolog A/B (Homo sapiens) (UniProt Q6ZN17+Q9H9Z2). In words: Inhibition of Lin28a/Lin28b in human paclitaxel-resistant JAR cells assessed as reduction in MDR1 expression at 10 uM measured after 24 hrs by Western blot analysis. A general note: A western blot detects proteins with antibodies after separation by electrophoresis.
In data set [4] the test system is JAR. The data set can be described thus: Effect on miR-98 level in human JAR cells at 5 to 10 uM after 20 hrs by TRIzol dye based qRT-PCR analysis. The data set is classed as functional, cell-based. The procedure, abridged: (§1)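 JAR cells (express Lin28a and Lin28b) exposed to compound for 20 h; miRNA levels quantified with U6 snRNA as endogenous control; three or more biological replicates, standard deviation, paired two-tailed t test.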
A general note: Quantitative PCR measures a nucleic acid by following its amplification.

Data set [5] has as its system JAR. In words: Effect on miR-20b level in human JAR cells at 5 to 10 uM after 20 hrs by TRIzol dye based qRT-PCR analysis. Type of data set: functional, cell-based. An outline of the steps:
as §1

The target of data set [6] is T3, Protein lin-28 homolog A (Homo sapiens, UniProt Q9H9Z2).
T3 sequence (Q9H9Z2 whole entry): T1 sequence (whole entry)
The data set can be described thus: Binding affinity to recombinant human N-terminal His6-tagged Lin28a expressed in Escherichia coli Rosetta2 (DE3) pLysS by surface plasmon resonance analysis. An outline of the steps:
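Surface plasmon resonance detecting direct binding of analyte to immobilized Lin28a, run at concentrations from 0.31 to 10 μM; binding read as a dose–response curve and Rmax calculated.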
(In general: Surface plasmon resonance follows binding to a sensor surface in real time, without labels.)

Data set [7] concerns the target T2, Protein lin-28 homolog A/B (Homo sapiens). In words: Inhibition of Lin28a/Lin28b in human paclitaxel-resistant JAR cells assessed as potentiation of paclitaxel induced cytotoxicity at 10 uM pretreated for 30 hrs followed by paclitaxel addition and measured after 72 hrs by WTS assay. An outline of the steps:
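Paclitaxel-resistant JAR persister cells, enriched by cytotoxic paclitaxel exposure and regrowth without drug. Cells pretreated 30 h with compound, then given paclitaxel for 72 h without compound; WST viability used to derive the paclitaxel IC50.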

Data set [8] deals with Heterogeneous nuclear ribonucleoprotein A1 (Homo sapiens) (UniProt P09651). In words: Inhibition of biotinylated-preE-let-7g binding to hnRNPA1 in human JAR cells by pull down assay. The data set is classed as cell-based. An outline of the steps:
(§2)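 5′-Biotinylated preE-let-7g is immobilized on streptavidin beads and incubated with proteome from JAR human choriocarcinoma cells, which express Lin28a and Lin28b. Test compound is present during binding, and target engagement is judged by the proteins pulled down.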

For data set [9], the target named is T4, Protein lin-28 homolog B (Homo sapiens) (UniProt Q6ZN17).
T4 sequence (whole entry): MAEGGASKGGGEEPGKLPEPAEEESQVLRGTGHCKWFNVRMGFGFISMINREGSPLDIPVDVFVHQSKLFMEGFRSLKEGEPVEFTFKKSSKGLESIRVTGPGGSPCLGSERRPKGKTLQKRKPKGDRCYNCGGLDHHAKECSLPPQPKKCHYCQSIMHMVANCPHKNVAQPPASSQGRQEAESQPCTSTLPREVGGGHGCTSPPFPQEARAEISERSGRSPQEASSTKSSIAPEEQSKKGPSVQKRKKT
In words: Inhibition of biotinylated-preE-let-7g binding to Lin28b in human JAR cells by pull down assay. Type of data set: cell-based. The procedure, abridged:
as §2

Data set [10] addresses T1, Protein lin-28 homolog A (Homo sapiens). The data set can be described thus: Inhibition of Cy5-preE-let-7a-1 binding to recombinant human N-terminal His6-tagged Lin28a expressed in Escherichia coli Rosetta2 (DE3) pLysS measured after 30 to 60 mins by electrophoretic mobility shift assay.
The target of data set [11] is T2, Protein lin-28 homolog A/B (Homo sapiens). The data set can be described thus: Inhibition of Lin28a/Lin28b in human JAR cells assessed as increase in mature let-7i level after 20 hrs by TRIzol dye based qRT-PCR analysis. Type of data set: cell-based. An outline of the steps:
as §1

The target is the same in data set [12]. In words: Inhibition of Lin28a/Lin28b in human MCF7 cells assessed as reduction in IMP1 expression at 10 uM after 24 hrs by Western blot analysis. The data set is classed as cell-based.
The target in data set [13] is T1, Protein lin-28 homolog A (Homo sapiens). In words: Binding affinity to recombinant human N-terminal His6-tagged Lin28a cold shock domain expressed in Escherichia coli Rosetta2 (DE3) pLysS at 0.625 to 10 uM by surface plasmon resonance analysis.
For data set [14] the target is unchanged. The data set can be described thus: Inhibition of Lin28a in human PA1 cells assessed as reduction in Ras expression at 10 uM after 24 hrs by Western blot analysis. The data set is classed as cell-based. The procedure, abridged:
(§3)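 Endogenous let-7 target proteins (HMGA2, IMP1, Ras, Lin28a) detected by Western blot in JAR or PA-1 cells after 24 h compound treatment.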

Data set [15] has as its target T3, Protein lin-28 homolog A. The data set can be described thus: Inhibition of Cy5-preE-let-7g binding to recombinant human N-terminal His6-tagged Lin28a expressed in Escherichia coli Rosetta2 (DE3) pLysS measured after 30 to 60 mins by electrophoretic mobility shift assay.
Another data set has as its system C2C12. In words: Cytotoxicity against mouse C2C12 cells at 10 uM after 24 hrs by WST assay. Type of data set: cell-based. The conditions noted are these: c2c12, 24 h.
Data set [16] addresses T2, Protein lin-28 homolog A/B (Homo sapiens). The data set can be described thus: Inhibition of Lin28a/Lin28b in human JAR cells assessed as increase in mature let-7a level after 20 hrs by TRIzol dye based qRT-PCR analysis. Type of data set: cell-based. An outline of the steps: as §1
The target in data set [17] is T1, Protein lin-28 homolog A (Homo sapiens). In words: Inhibition of pre-let-7g binding to recombinant human N-terminal His6-tagged Lin28a expressed in Escherichia coli Rosetta2 (DE3) pLysS assessed as increase in dicer-mediated pre-let-7g microRNA maturation at 5 to 10 uM measured after 40 mins by SYBR green2 dye based fluorescence assay.
Data set [18] has as its system JAR. In words: Increase in mature let-7i level in Lin28a/b knockdown human JAR cells at 10 uM after 20 hrs by qRT-PCR analysis. The data set is classed as functional, cell-based. The procedure, abridged: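 Lin28 knocked-down JAR cells treated for 20 h; let-7 levels measured against U6 snRNA endogenous control; 2 biological replicates.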
The target of data set [19] is T2, Protein lin-28 homolog A/B (Homo sapiens). The data set can be described thus: Inhibition of Lin28a/Lin28b in human JAR cells assessed as reduction in Ras expression at 5 to 10 uM after 24 hrs by Western blot analysis. Type of data set: cell-based. An outline of the steps: as §3
The target is the same in data set [20]. In words: Inhibition of Lin28a/Lin28b in human JAR cells assessed as increase in mature let-7f level after 20 hrs by TRIzol dye based qRT-PCR analysis. Type of data set: cell-based. An outline of the steps:
as §1

For data set [21], the target named is T1, Protein lin-28 homolog A (Homo sapiens). The data set can be described thus: Inhibition of PreE-let-7a-1-BHQ2 binding to recombinant human N-terminal His6-tagged/Cy3-labelled Lin28a expressed in Escherichia coli Rosetta2 (DE3) pLysS measured after 30 to 60 mins by FRET assay.

Chain of Heterogeneous nuclear ribonucleoprotein A1 (Homo sapiens) (P09651 whole entry): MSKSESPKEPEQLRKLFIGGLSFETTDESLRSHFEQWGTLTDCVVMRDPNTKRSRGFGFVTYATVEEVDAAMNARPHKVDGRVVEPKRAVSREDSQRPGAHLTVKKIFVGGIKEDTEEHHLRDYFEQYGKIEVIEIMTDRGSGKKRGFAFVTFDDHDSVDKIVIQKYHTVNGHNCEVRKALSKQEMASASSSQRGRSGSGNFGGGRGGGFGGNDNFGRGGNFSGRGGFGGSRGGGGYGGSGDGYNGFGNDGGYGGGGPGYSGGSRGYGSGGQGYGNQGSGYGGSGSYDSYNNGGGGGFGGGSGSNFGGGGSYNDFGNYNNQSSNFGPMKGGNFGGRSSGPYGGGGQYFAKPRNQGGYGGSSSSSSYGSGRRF

For `NC(=O)c1c(Nc2ccc(Cl)cc2Cl)[nH]c2c(Cl)ccc(Cl)c2c1=O`, the outcome (in data set [1]; with JAR [4]; in the data set with JAR [5]; in the data set with JAR [18]) was inactive. The inhibition result in [2], in data set [3], in [7], in data set [10], in [14] and in [17] was “Active” each time. In addition, in data set [19], the inhibition entry is “Active”. Moreover, the Kd on Protein lin-28 homolog A [6] turned out to be 5.9 µM. Further, the inhibition result in data set [8] and in data set [12] was “inactive” in each case. For the same molecule, the inhibition entry in data set [9], in [11], in data set [16], in data set [20] and in data set [21] was “Dose-dependent effect” in each case. Besides, the outcome in [13] was Active. Also, the concentration for half-maximal inhibition (IC50) at Protein lin-28 homolog A [15] worked out at 4.8 µM. Besides, the Activity entry in the data set on C2C12 is recorded as “Toxic”.

As a reminder, the Kd is a measure of binding affinity in units of concentration. As usually defined, the IC50 is the concentration that gives 50% inhibition.

Source of the values: ChEMBL document CHEMBL4325922, “Restoring Let-7 microRNA Biogenesis Using a Small-Molecule Inhibitor of the Protein-RNA Interaction” (ACS Med Chem Lett, 2018).
